Assay results: ChEMBL document CHEMBL3875163, “Novel urea and bis-urea primaquine derivatives with hydroxyphenyl or halogenphenyl substituents: Synthesis and biological evaluation” (Eur J Med Chem, 2016)
≈ marks a conversion by molar mass, not a printed value.

Columns and labels:
[1] = Growth inhibition of human CEM cells after 72 hrs by MTT assay; type: functional, cell-based; conditions: CCRF-CEM
[2] = Growth inhibition of human NCI-H460 cells after 72 hrs by MTT assay; type: functional, cell-based; conditions: NCI-H460, 72 h
Procedure, shortened: (§1)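 Modified NCI DTP protocol: cells in DMEM with 10% FBS, 2 mM glutamine, antibiotics, 37 °C, 5% CO2; seeded 1 × 10^4 to 3 × 10^4 cells/ml on day 0, exposed to five 10-fold dilutions (10^-8 to 10^-4 M) for 72 h; solvent control. MTT read-out; quadruplicate points in three experiments; IC50 by linear regression of growth percentages bracketing 50%.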

[3] = Antioxidant activity assessed as inhibition of AAPH-induced linoleic acid lipid peroxidation at 1 x 10^-4 M by UV-absorbance method relative to control; type: functional
Procedure, shortened: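 Linoleic acid peroxidation: 16 mM sodium linoleate dispersion in 0.05 M phosphate buffer pH 7.4 at 37 °C under air, initiated by AAPH (40 mM solution); compound at 1 × 10^-4 M; oxidation followed at 234 nm. At least triplicate.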

[4] = Antioxidant activity assessed as DPPH radical scavenging activity at 100 uM after 60 mins relative to control; type: functional
Procedure, shortened: (§2)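 Compound in DMSO added to DPPH in absolute ethanol, 0.1 mM final; absorbance at 517 nm after 20 and 60 min at room temperature. At least triplicate.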

[5] = Growth inhibition of mouse L1210 cells after 72 hrs by MTT assay; type: functional, cell-based; conditions: L1210, 72 h
[6] = Growth inhibition of human MIAPaCa2 cells after 72 hrs by MTT assay; type: functional, cell-based; conditions: MIA PaCa-2, 72 h
[7] = Antioxidant activity assessed as DPPH radical scavenging activity at 100 uM after 20 mins relative to control; type: functional; procedure, shortened: as §2
[8] = Growth inhibition of human SW620 cells after 72 hrs by MTT assay; type: functional, cell-based; conditions: SW-620, 72 h; procedure, shortened: as §1
[9] = Growth inhibition of human Molt4/C8 cells after 72 hrs by MTT assay; type: functional, cell-based; conditions: MOLT-4, 72 h
Glycine max = test: Inhibition of soybean LOX assessed as reduction in conversion of sodium linoleate to 13-hydroperoxylinoleic acid at 1 x 10^-4 M relative to control
Procedure, shortened: (§3)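 Soybean lipoxygenase incubated at room temperature with sodium linoleate (0.1 mM) and test compound (DMSO stocks); formation of 13-hydroperoxylinoleic acid read at 234 nm. Single-point screening at 1 × 10^-4 M; IC50 from several concentrations. At least triplicate.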

[10] = Growth inhibition of human MCF7 cells after 72 hrs by MTT assay; type: functional, cell-based; conditions: MCF7, 72 h; procedure, shortened: as §1
[11] = Growth inhibition of human HeLa cells after 72 hrs by MTT assay; type: functional, cell-based
Candida albicans = test: Antifungal activity against Candida albicans ATCC 90028 after 18 hrs by serial microdilution broth assay; type: functional; conditions: ATCC 90028, 18 h
Procedure, shortened: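 Yeast microdilution in RPMI 1640 with glutamine plus 2% glucose, 1000 to 0.78125 µg/ml from 10 mg/ml DMSO stocks. Growth read with XTT (10 mg/ml) mixed 7:1 with menadione (1 mg/ml in acetone), absorbance at 540 nm. MIC taken as lowest concentration giving 50% growth inhibition versus untreated cells; tests in duplicate.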

Staphylococcus aureus [12] = test: Antibacterial activity against Staphylococcus aureus ATCC 6538 after 18 hrs by serial microdilution broth assay; type: functional; conditions: ATCC 6538, 18 h
Procedure, shortened: (§4)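 Broth microdilution MIC per EUCAST for aerobic bacteria in Mueller-Hinton broth, serial dilution 1000 to 0.78125 µg/ml from 10 mg/ml DMSO stocks. Inoculum from trypticase soy broth cultures (18 h, 37 °C), set to 0.5 McFarland in PBS pH 7.4, diluted 1:10. 18 h aerobic incubation at 35 °C in dark, then TTC 0.5 mg/ml for 3 h, HCl-isopropanol, A490. MIC = lowest concentration giving 50% inhibition versus untreated; duplicates.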

Staphylococcus aureus [13] = test: Antibacterial activity against methicillin resistant Staphylococcus aureus MFBF 10682 after 18 hrs by serial microdilution broth assay; type: functional; conditions: MFBF 10682, 18 h
Procedure, shortened: (§5)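 EUCAST-based broth microdilution in Mueller-Hinton broth. Glycerol stock cultures grown in trypticase soy broth 18 h at 37 °C; inoculum in PBS pH 7.4 at 0.5 McFarland, diluted 1:10 in broth. Compounds from DMSO stocks, 1000 to 0.78125 µg/ml; 18 h aerobic, 35 °C, dark. TTC 0.5 mg/ml added, 3 h, then HCl/isopropanol, A490. MIC = lowest concentration giving 50% inhibition vs untreated; duplicates, averaged.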

Enterococcus faecalis [14] = test: Antibacterial activity against vancomycin susceptible Enterococcus faecalis ATCC 29212 after 18 hrs by serial microdilution broth assay; type: functional; conditions: ATCC 29212, 18 h; procedure, shortened: as §4
Staphylococcus aureus [15] = test: Antibacterial activity against methicillin resistant Staphylococcus aureus MFBF 10679 after 18 hrs by serial microdilution broth assay; type: functional; conditions: MFBF 10679, 18 h; procedure, shortened: as §5
Staphylococcus aureus [16] = test: Antibacterial activity against methicillin sensitive Staphylococcus aureus ATCC 25923 after 18 hrs by serial microdilution broth assay; type: functional; conditions: ATCC 25923, 18 h; procedure, shortened: as §5
Staphylococcus aureus [17] = test: Antibacterial activity against methicillin sensitive Staphylococcus aureus ATCC 25213 after 18 hrs by serial microdilution broth assay; type: functional; conditions: ATCC 25213, 18 h; procedure, shortened: as §4
Pseudomonas aeruginosa [18] = test: Antibacterial activity against Pseudomonas aeruginosa ATCC 9027 after 18 hrs by serial microdilution broth assay; type: functional; conditions: ATCC 9027, 18 h; procedure, shortened: as §5
Escherichia coli = test: Antibacterial activity against Escherichia coli ATCC 10535 after 18 hrs by serial microdilution broth assay; type: functional; conditions: ATCC 10535, 18 h; procedure, shortened: as §4
Pseudomonas aeruginosa [19] = test: Antibacterial activity against Pseudomonas aeruginosa ATCC 27853 after 18 hrs by serial microdilution broth assay; type: functional; conditions: ATCC 27853, 18 h; procedure, shortened: as §4
Bacillus spizizenii = test: Antibacterial activity against Bacillus subtilis ATCC 6633 after 18 hrs by serial microdilution broth assay; type: functional; conditions: ATCC 6633, 18 h; procedure, shortened: as §4
Bacillus cereus = test: Antibacterial activity against Bacillus cereus ATCC 11778 after 18 hrs by serial microdilution broth assay; type: functional; conditions: ATCC 11778, 18 h; procedure, shortened: as §4
Enterococcus faecalis [20] = test: Antibacterial activity against vancomycin resistant Enterococcus faecalis MFBF 11419 after 18 hrs by serial microdilution broth assay; type: functional; conditions: MFBF 11419, 18 h; procedure, shortened: as §5
Bacillus pumilus = test: Antibacterial activity against Bacillus pumilus NCTC 8241 after 18 hrs by serial microdilution broth assay; type: functional; conditions: NCTC 8241, 18 h; procedure, shortened: as §4
Pseudomonas aeruginosa [21] = test: Antibacterial activity against multi-drug resistant Pseudomonas aeruginosa MFBF after 18 hrs by serial microdilution broth assay; type: functional; procedure, shortened: as §5
[22] = Inhibition of soybean LOX assessed as reduction in conversion of sodium linoleate to 13-hydroperoxylinoleic acid; set-up: species or system Glycine max; procedure, shortened: as §3

Compound	inhibition (Glycine max) [%]	IC50 [1] [µM]	IC50 [2] [µM]	inhibition [3] [%]	Activity [4] [%]	IC50 [5] [µM]	IC50 [6] [µM]	Activity [7] [%]	IC50 [8] [µM]	IC50 [9] [µM]	IC50 [10] [µM]	IC50 [11] [µM]	other results
COc1cc(NC(C)CCCNC(=O)Nc2ccc(O)cc2)c2ncccc2c1 (configuration not stated)	49.9	23	34	54	94.5	21	57	95.5	30	21	5.2	70	
COc1cc(NC(C)CCCN)c2ncccc2c1 (configuration not stated) [PRIMAQUINE]													MIC50 (Candida albicans): 350 µg/mL (≈ 1350 µM); MIC50 (Staphylococcus aureus [12]): 70 µg/mL (≈ 270 µM); MIC50 (Staphylococcus aureus [13]): 60 µg/mL (≈ 231 µM); MIC50 (Enterococcus faecalis [14]): > 100 µg/mL; MIC50 (Staphylococcus aureus [15]): 70 µg/mL (≈ 270 µM); MIC50 (Staphylococcus aureus [16]): 70 µg/mL (≈ 270 µM); MIC50 (Staphylococcus aureus [17]): 70 µg/mL (≈ 270 µM); MIC50 (Pseudomonas aeruginosa [18]): 70 µg/mL (≈ 270 µM); MIC50 (Escherichia coli): 65 µg/mL (≈ 251 µM); MIC50 (Pseudomonas aeruginosa [19]): 65 µg/mL (≈ 251 µM); MIC50 (Bacillus spizizenii): 80 µg/mL (≈ 308 µM); MIC50 (Bacillus cereus): 70 µg/mL (≈ 270 µM); MIC50 (Enterococcus faecalis [20]): > 100 µg/mL; MIC50 (Bacillus pumilus): 70 µg/mL (≈ 270 µM); MIC50 (Pseudomonas aeruginosa [21]): 70 µg/mL (≈ 270 µM)
COc1cc(NC(C)CCCNC(=O)Nc2ccc(F)cc2)c2ncccc2c1 (configuration not stated)	39.8	26	26	64.4	24.7	18	21		25	24	26	20	
COc1cc(NC(C)CCCNC(=O)NNC(=O)Nc2cccc(O)c2)c2ncccc2c1 (configuration not stated)	41.6	143	> 100	52.2	100	160	129	96.5	17	85	1.1	180	
COc1cc(NC(C)CCCNC(=O)Nc2cccc(F)c2)c2ncccc2c1 (configuration not stated)	44.6	21	24	74.3	26	19	22		27	23	18	18	
COc1cc(NC(C)CCCNC(=O)NNC(=O)Nc2cc(C(F)(F)F)cc(C(F)(F)F)c2)c2ncccc2c1 (configuration not stated)	33.9	13	18	39.9	88	18	20	86.8	16	22	2.4	17	
COc1cc(NC(C)CCCNC(=O)Nc2cccc(Cl)c2)c2ncccc2c1 (configuration not stated)	11.8	22	37	84.1	35.7	17	21		26	21	11	17	
CC(Cc1ccc(O)c(O)c1)C(C)Cc1ccc(O)c(O)c1 (configuration not stated) [NORDIHYDROGUAIARETIC ACID]	83				97			83					IC50 [22]: 4.5 µM
COc1cc(NC(C)CCCNC(=O)NNC(=O)Nc2cccc(C(F)(F)F)c2)c2ncccc2c1 (configuration not stated)	51.4	6.9	20	52.6	91.2	4	5.6	98.3	21	36	0.19	4.9	
Cc1c(C)c2c(c(C)c1O)CCC(C)(C(=O)O)O2 (configuration not stated)				76									
C[C@@H](c1ncncc1F)[C@](O)(Cn1cncn1)c1ccc(F)cc1F [VORICONAZOLE]													MIC50 (Candida albicans): 0.5 µg/mL (≈ 1.43 µM)
CN(C)[C@@H]1C(O)=C(C(N)=O)C(=O)[C@@]2(O)C(O)=C3C(=O)c4c(O)cccc4[C@@](C)(O)[C@H]3C[C@@H]12 [TETRACYCLINE]													MIC50 (Staphylococcus aureus [12]): 0.15 µg/mL (≈ 0.338 µM); MIC50 (Staphylococcus aureus [13]): 0.312 µg/mL (≈ 0.702 µM); MIC50 (Enterococcus faecalis [14]): 0.312 µg/mL (≈ 0.702 µM); MIC50 (Staphylococcus aureus [15]): 0.312 µg/mL (≈ 0.702 µM); MIC50 (Staphylococcus aureus [16]): 0.312 µg/mL (≈ 0.702 µM); MIC50 (Staphylococcus aureus [17]): 0.156 µg/mL (≈ 0.351 µM); MIC50 (Pseudomonas aeruginosa [18]): 3 µg/mL (≈ 6.75 µM); MIC50 (Escherichia coli): 2.5 µg/mL (≈ 5.63 µM); MIC50 (Pseudomonas aeruginosa [19]): 3 µg/mL (≈ 6.75 µM); MIC50 (Bacillus spizizenii): 0.312 µg/mL (≈ 0.702 µM); MIC50 (Bacillus cereus): 0.312 µg/mL (≈ 0.702 µM); MIC50 (Enterococcus faecalis [20]): > 128 µg/mL; MIC50 (Bacillus pumilus): 0.156 µg/mL (≈ 0.351 µM); MIC50 (Pseudomonas aeruginosa [21]): > 128 µg/mL
COc1cc(NC(C)CCCNC(=O)Nc2cccc(C(F)(F)F)c2)c2ncccc2c1 (configuration not stated)	48.3	19	21	71.8	47.7	9.2	17	31.3	22	20	3.3	14	

Continued, in another order:

inhibition (Glycine max) [%]	Compound	IC50 [1] [µM]	IC50 [2] [µM]	inhibition [3] [%]	Activity [4] [%]	IC50 [5] [µM]	IC50 [6] [µM]	Activity [7] [%]	IC50 [8] [µM]	IC50 [9] [µM]	IC50 [10] [µM]	IC50 [11] [µM]	other results
48.4	COc1cc(NC(C)CCCNC(=O)NNC(=O)Nc2cccc(Cl)c2)c2ncccc2c1 (configuration not stated)	81	32	70.8	95.1	27	74	97.9	25	93	0.22	44	
28	COc1cc(NC(C)CCCNC(=O)NNC(=O)Nc2ccc(Br)cc2)c2ncccc2c1 (configuration not stated)	110	27		99	51	231	96.9	17	209	0.1	101	
39	COc1cc(NC(C)CCCNC(=O)NNC(=O)Nc2ccc(Cl)cc2)c2ncccc2c1 (configuration not stated)	108	63	42.1	100	58	≥ 250	97.6	48	186	0.18	120	
33.4	COc1cc(NC(C)CCCNC(=O)NNC(=O)Nc2ccc(O)cc2)c2ncccc2c1 (configuration not stated)	111	> 100	61.9	100	95	142	99.3	> 100	104	2.6	85	
21.6	COc1cc(NC(C)CCCNC(=O)Nc2ccc(Cl)cc2)c2ncccc2c1 (configuration not stated)	24	34	81.9	37	19	22	24	28	24	12	18	
